Measured values taken from ChEMBL document CHEMBL1154208, “Antispasmodic effects and structure-activity relationships of labdane diterpenoids from Marrubium globosum ssp. libanoticum” (2009).
Active and inactive are the calls of the source. The rule behind the calls is not given here.

Each molecule was assayed on Ileum (assay: Antispasmodic activity in mouse distal ileum assessed as inhibition of acetylcholine-induced contractions after 20 mins). Details: not given.
Assay type: functional, tissue-based
Method in brief: (§1)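 Isolated mouse ileum segments. Contractions evoked by acetylcholine (10^-6 M) at 20 min intervals; after at least three stable control contractions, responses repeated with noncumulative increasing compound concentrations added 20 min before the stimulus, after tissue washing. Mean ± SEM of 6-8 experiments; concentration-response curves fitted by nonlinear regression.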

Question: With `CCO[C@@H]1O[C@@H]2O[C@]3(CC[C@]2(O)[C@H]1O)[C@H](C)C[C@H]1OC(=O)[C@@]2(C)CCC[C@@]3(C)[C@@H]12` (relative stereo) as the molecule, how does the inhibition read?
Answer: Its inhibition is “Dose-dependent effect”.

The molecules below were run on Ileum (assay: Antispasmodic activity in mouse distal ileum assessed as inhibition of acetylcholine-induced contractions at 100 ug/ml after 20 mins). Details: not given.
Assay type: functional
Method in brief: as §1

Question: How did the inhibition turn out when `C[C@@H]1C[C@H]2OC(=O)[C@@]3(C)CCC[C@@](C)([C@@H]23)[C@@]12CC[C@]1(CO[C@@H](O)C1)O2` was run?
Answer: Its inhibition is “Active”.

Question: Which inhibition does the source give for `C[C@@H]1C[C@@H](O)[C@H]2C(C)(C)CCC[C@]2(C)[C@@]1(O)CCC1=CC(=O)OC1` here?
Answer: The inhibition was “inactive”.

Question: With `C[C@@H]1C[C@H]2OC(=O)[C@@]3(C)CCC[C@@](C)([C@@H]23)[C@@]1(O)CCC1=CC(=O)OC1` as the molecule, how does the inhibition read?
Answer: The inhibition was “inactive”.

Question: Which inhibition does the source give for `C[C@@H]1C[C@H]2OC(=O)[C@@]3(C)CCC[C@@](C)([C@@H]23)[C@@]12CC[C@@]1(CO[C@H](O)C1)O2` here?
Answer: Its inhibition is “inactive”.

Question: With `C[C@@H]1C[C@H]2OC(=O)[C@@]3(C)CCC[C@@](C)([C@@H]23)[C@@]1(O)CCCC(=O)O` as the molecule, how does the inhibition read?
Answer: The inhibition was “Active”.

Question: How did the inhibition turn out when `C[C@@H]1C[C@H]2OC(=O)[C@@]3(C)CCC[C@@](C)([C@@H]23)[C@@]12CC[C@@]1(CO[C@@H](O)C1)O2` was run?
Answer: The inhibition was “inactive”.

Question: How did the inhibition turn out when `C[C@@H]1C[C@H]2OC(=O)[C@@]3(C)CCC[C@@](C)([C@@H]23)[C@@]12CC[C@]1(CO[C@H](O)C1)O2` was run?
Answer: The inhibition was “Active”.

Question: How did the inhibition turn out when `C[C@@H]1C[C@H]2OC(=O)[C@@]3(C)CCC[C@@](C)([C@@H]23)[C@@]12CC[C@@]1(COC(=O)C1)O2` was run?
Answer: The inhibition was “Active”.

Question: For `C[C@@H]1C[C@H]2OC(=O)[C@@]3(C)CCC[C@@](C)([C@@H]23)[C@@]12CC[C@]1(COC(=O)C1)O2`, which inhibition is on record?
Answer: Its inhibition is “Active”.

Same assay, conditions: read-out: INH

Question: Which inhibition at 100 µg/mL does the source give for `C[C@@H]1C[C@H]2OC(=O)[C@@]3(C)CCC[C@@](C)([C@@H]23)[C@@]12CCCC(=O)O2` [MARRULACTONE] here?
Answer: Its inhibition at 100 µg/mL is < 50%.

Question: How did the inhibition at 100 µg/mL turn out when `C[C@@H]1C[C@H]2OC(=O)[C@@]3(C)CCC[C@@](C)([C@@H]23)[C@@]12CCC(=O)O2` was run?
Answer: The inhibition at 100 µg/mL was < 50%.
